Experimental data published in ChEMBL document CHEMBL1150250, “New R/S-3,4-dihydro-2,2-dimethyl-6-halo-4-(phenylaminothiocarbonylamino)-2H-1-benzopyrans structurally related to (+/-)-cromakalim as tissue-selective pancreatic beta-cell K(ATP) channel openers” (Bioorg Med Chem, 2008).
Active and inactive are the calls of the source. The calls are words filed in the database; no cut-off is given here.

Assays:
[1] = Inhibition of glucose-induced insulin secretion in Wistar rat pancreatic beta islets assessed as residual insulin secretion at 10 uM relative to control; assay type: functional
Aorta [2] = assay: Myorelaxant activity in potassium depolarized Wistar rat aorta rings assessed as relaxation of KCl-induced contraction; assay type: functional, tissue-based
How it was run: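 Thoracic aorta rings (3–4 mm) from adult fed Wistar rats were equilibrated for 60 min, then contracted with 30 mM KCl. Drug was added cumulatively up to maximal relaxation or 300 µM, and isometric tension was recorded. Relaxation was expressed as % of the KCl contraction. EC50 (50% inhibition of the KCl plateau) was derived from dose–response curves. Values are mean ± SEM (n).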

[3] = Inhibition of glucose-induced insulin secretion in Wistar rat pancreatic beta islets assessed as residual insulin secretion at 1 uM relative to control; assay type: functional
[4] = Inhibition of glucose-induced insulin secretion in Wistar rat pancreatic beta islets assessed as residual insulin secretion relative to control; assay type: functional
How it was run: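 Groups of 10 islets from adult fed Wistar rats were preincubated for 30 min at 37 °C in bicarbonate salt medium with 2.8 mM glucose and 0.5% albumin, gassed with O2/CO2. They were then incubated for 90 min in the same medium with 16.7 mM glucose plus drug. Insulin was measured by radioimmunoassay and expressed as % of drug-free 16.7 mM glucose control. Values are mean ± SEM (n).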

Aorta [5] = assay: Ratio of IC50 for glucose-induced insulin secretion in Wistar rat pancreatic beta islets to EC50 for myorelaxant activity in Wistar rat aorta rings; assay type: functional
How it was run: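 Selectivity ratio: the estimated IC50 for inhibition of 16.7 mM glucose-induced insulin release from incubated islets, divided by the EC50 for relaxing 30 mM KCl-contracted rat aortic rings.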

[6] = Activation of KATP channel assessed as increase in rate of [86Rb] fractional outflow in perfused Wistar rat pancreatic beta islets at 10 uM
How it was run: (§1)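 Islets from adult fed Wistar rats, in groups of 100, were loaded for 60 min at 37 °C in medium with 16.7 mM glucose plus either 86Rb (0.15–0.25 mmol/L) or 45Ca (0.02–0.04 mmol/L). They were washed three times and then perifused at 1.0 mL/min. Effluent was collected each minute from min 31 to 90. Outflow was expressed as fractional outflow rate (% of instantaneous islet content per min). Insulin in the effluent was measured by radioimmunoassay against a rat insulin standard.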

[7] = Activation of KATP channel assessed as increase in rate of [86Rb] fractional outflow in perfused Wistar rat pancreatic beta islets in presence of glibenclamide at 10 uM; how it was run: as §1
[8] = Activation of KATP channel assessed as reduction of glucose-induced rise in cytosolic calcium concentration in Wistar rat pancreatic beta islets at 10 uM by calcium fluorimetry
How it was run: (§2)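 Dispersed rat islet cells were cultured for 72 h on coverslips, then loaded with fura-2 AM (2 µmol/L) for 1 h. Cells were perifused in bicarbonate salt medium with 2.8 mM glucose, gassed with O2/CO2. The rise in [Ca2+]i was evoked by 20 mM glucose or by 50 mM KCl, with NaCl lowered to keep osmolarity constant. Drug was 10 µM. Dual-excitation (340/380 nm, emission 510 nm) ratio F340/F380 was recorded in single cells, on different cell populations.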

[9] = Activation of KATP channel assessed as reduction of KCl-induced rise in calcium concentration in Wistar rat pancreatic beta islets at 10 uM by calcium fluorimetry; how it was run: as §2
[10] = Activation of KATP channel assessed as increase in rate of [45Ca] fractional outflow in perfused Wistar rat pancreatic beta islets at 10 uM; how it was run: as §1
[11] = Activation of KATP channel assessed as increase in rate of [45Ca] fractional outflow in perfused Wistar rat pancreatic beta islets at 10 uM in absence of extracellular calcium; how it was run: as §1
[12] = Activation of KATP channel assessed as insulin release in perfused Wistar rat pancreatic beta islets at 10 uM; how it was run: as §1

Row | Compound | EC50 (Aorta [2]) [µM] | Activity [1] [%] | further results
1 | COc1ccccc1NC(=S)NC1CC(C)(C)Oc2ccc(Cl)cc21 (centres undefined) | 5.5 | 76.8 | –
2 | CC1(C)CC(NC(=S)Nc2ccccc2)c2cc(Br)ccc2O1 (centres undefined) | 51.5 | 32.8 | –
3 | CC1(C)CC(NC(=S)Nc2cccc(Cl)c2)c2cc(F)ccc2O1 (centres undefined) | > 10 | 18 | Activity [3]: 90.2%; IC50 [4]: 3.25 µM; Ratio IC50/EC50 (Aorta [5]): <0.32
4 | COc1cccc(NC(=S)NC2CC(C)(C)Oc3ccc(Br)cc32)c1 (centres undefined) | > 10 | 36.6 | –
5 | CC1(C)CC(NC(=S)Nc2ccccc2Cl)c2cc(Br)ccc2O1 (centres undefined) | 6.5 | 57.5 | –
6 | CC1=Nc2ccc(Cl)cc2S(=O)(=O)N1 [DIAZOXIDE] | – | 73.9 | Activity [3]: 87.5%; Ratio IC50/EC50 (Aorta [5]): 1.01
7 | CC1(C)CC(NC(=S)Nc2cccc(Cl)c2)c2cc(Cl)ccc2O1 (centres undefined) | > 10 | 16.2 | Activity [3]: 89.5%; IC50 [4]: 3.12 µM; Ratio IC50/EC50 (Aorta [5]): <0.31
8 | CC1(C)CC(NC(=S)Nc2ccc(Cl)cc2)c2cc(Br)ccc2O1 (centres undefined) | > 10 | 12.2 | Activity [3]: 75.7%; IC50 [4]: 2.26 µM; Ratio IC50/EC50 (Aorta [5]): <0.22; Activity [6]: Active; Activity [7]: inactive; Activity [8]: Active; Activity [9]: inactive
9 | COc1ccccc1NC(=S)NC1CC(C)(C)Oc2ccc(F)cc21 (centres undefined) | > 10 | 82.9 | –
10 | CC1(C)CC(NC(=S)Nc2ccc(Cl)cc2)c2cc(F)ccc2O1 (centres undefined) | > 10 | 10.5 | Activity [3]: 77.5%; IC50 [4]: 2.3 µM; Ratio IC50/EC50 (Aorta [5]): <0.23; Activity [6]: Active; Activity [7]: inactive; Activity [10]: Active; Activity [11]: inactive; Activity [8]: Active; Activity [9]: inactive; Activity [12]: Active
11 | CC1(C)Oc2ccc(C#N)cc2C(N2CCCC2=O)C1O (racemic) [CROMAKALIM] | 0.13 | 94.4 | Activity [3]: 95.3%; IC50 [4]: > 100 µM; Ratio IC50/EC50 (Aorta [5]): >770
12 | Cc1ccccc1NC(=S)NC1CC(C)(C)Oc2ccc(Cl)cc21 (centres undefined) | > 30 | 69 | –
13 | Cc1ccc(NC(=S)NC2CC(C)(C)Oc3ccc(Br)cc32)cc1 (centres undefined) | > 30 | 52.2 | –
14 | COc1cccc(NC(=S)NC2CC(C)(C)Oc3ccc(Cl)cc32)c1 (centres undefined) | 2.9 | 34.3 | –
15 | Cc1cccc(NC(=S)NC2CC(C)(C)Oc3ccc(Cl)cc32)c1 (centres undefined) | 137 | 43 | –
16 | CC1(C)CC(NC(=S)Nc2ccc(Cl)cc2)c2cc(Cl)ccc2O1 (centres undefined) | > 10 | 8.9 | Activity [3]: 87.9%; IC50 [4]: 2.75 µM; Ratio IC50/EC50 (Aorta [5]): <0.27
17 | CC1(C)CC(NC(=S)Nc2cccc(Cl)c2)c2cc(Br)ccc2O1 (centres undefined) | > 10 | 23 | Activity [3]: 74.6%; IC50 [4]: 2.59 µM; Ratio IC50/EC50 (Aorta [5]): <0.25
18 | Cc1cccc(NC(=S)NC2CC(C)(C)Oc3ccc(Br)cc32)c1 (centres undefined) | > 30 | 37.2 | –
19 | CC1(C)CC(NC(=S)Nc2ccccc2Cl)c2cc(F)ccc2O1 (centres undefined) | 24.4 | 81.3 | –
20 | Cc1ccccc1NC(=S)NC1CC(C)(C)Oc2ccc(Br)cc21 (centres undefined) | > 30 | 57 | –

Continued, in another order:

Row | EC50 (Aorta [2]) [µM] | Compound | Activity [1] [%] | further results
21 | 11.1 | Cc1ccccc1NC(=S)NC1CC(C)(C)Oc2ccc(F)cc21 (centres undefined) | 69.8 | –
22 | 11.1 | CC1(C)CC(NC(=S)Nc2ccccc2)c2cc(Cl)ccc2O1 (centres undefined) | 46.6 | –
23 | 6.2 | COc1cccc(NC(=S)NC2CC(C)(C)Oc3ccc(F)cc32)c1 (centres undefined) | 52 | –
24 | > 30 | Cc1ccc(NC(=S)NC2CC(C)(C)Oc3ccc(Cl)cc32)cc1 (centres undefined) | 32.8 | –
25 | 7.6 | CC1(C)CC(NC(=S)Nc2ccccc2)c2cc(F)ccc2O1 (centres undefined) | 63.2 | –
26 | 0.35 | CC(N/C(=N\C#N)Nc1ccncc1)C(C)(C)C (racemic) [PINACIDIL ANHYDROUS] | – | IC50 [4]: > 100 µM
27 | > 10 | COc1ccc(NC(=S)NC2CC(C)(C)Oc3ccc(Br)cc32)cc1 (centres undefined) | 53.1 | –
28 | 36.3 | CC(C)NC1=NS(=O)(=O)c2cc(Cl)ccc2N1 | 4.9 | Activity [3]: 36.2%; IC50 [4]: 0.73 µM; Ratio IC50/EC50 (Aorta [5]): 0.02
29 | 3.2 | CC1(C)CC(NC(=S)Nc2ccccc2Cl)c2cc(Cl)ccc2O1 (centres undefined) | 68.2 | –
30 | > 10 | COc1ccccc1NC(=S)NC1CC(C)(C)Oc2ccc(Br)cc21 (centres undefined) | 65.1 | –
31 | 7.3 | Cc1cccc(NC(=S)NC2CC(C)(C)Oc3ccc(F)cc32)c1 (centres undefined) | 53.1 | –
32 | 21.6 | COc1ccc(NC(=S)NC2CC(C)(C)Oc3ccc(F)cc32)cc1 (centres undefined) | 73.8 | –
33 | 12.7 | COc1ccc(NC(=S)NC2CC(C)(C)Oc3ccc(Cl)cc32)cc1 (centres undefined) | 50.4 | –
34 | > 30 | Cc1ccc(NC(=S)NC2CC(C)(C)Oc3ccc(F)cc32)cc1 (centres undefined) | 60.2 | –
